Results from ChEMBL document CHEMBL3112515, “Discovery of novel 6,7-disubstituted-4-phenoxyquinoline derivatives bearing 5-(aminomethylene)pyrimidine-2,4,6-trione moiety as c-Met kinase inhibitors” (Bioorg Med Chem, 2014).

Columns and labels:
HT-29 = assay: Cytotoxicity against human HT-29 cells after 72 hrs by MTT assay; settings: HT-29, 72 h
[1] = Cytotoxicity against human H460 cells after 72 hrs by MTT assay; settings: NCI-H460, 72 h
[2] = Cytotoxicity against human MKN45 cells after 72 hrs by MTT assay; settings: MKN-45, 72 h
[3] = molecular target: Hepatocyte growth factor receptor (Homo sapiens, UniProt P08581); assay: Inhibition of c-Met (unknown origin) using poly (Glu, Tyr) 4:1 after 30 mins by HTRF assay
A549 = assay: Cytotoxicity against human A549 cells after 72 hrs by MTT assay; type: functional, cell-based; settings: A549, 72 h
How it was run: (§1)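 Cells were grown in MEM with 10% FBS and seeded at about 4×10^3 cells per well, then held 24 h at 37 °C in 5% CO2. Compounds were added and the cells cultured 72 h. MTT was added to 5 µg/mL final for 4 h at 37 °C, and the formazan was dissolved in DMSO. IC50 is the mean of three determinations.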

[4] = Cytotoxicity against human U87MG cells after 72 hrs by MTT assay; type: functional, cell-based, U-87MG ATCC; settings: U-87 MG; how it was run: as §1

Compound	IC50 (HT-29) [nM]	IC50 [1] [nM]	IC50 [2] [nM]	IC50 [3] [nM]	IC50 (A549) [nM]	IC50 [4] [nM]
COc1cc2c(Oc3ccc(N/C=C4\C(=O)NC(=O)N(c5ccccc5C(F)(F)F)C4=O)cc3F)ccnc2cc1OCCCN1CCCC1	370	360	1400	7.51	–	–
COc1cc2c(Oc3ccc(N/C=C4\C(=O)NC(=O)N(c5ccc(F)c(Cl)c5)C4=O)cc3F)ccnc2cc1OCCCN1CCCCC1	200	80	40	3.15	180	1000
COc1cc2c(Oc3ccc(N/C=C4\C(=O)NC(=O)N(c5ccccc5)C4=O)cc3F)ccnc2cc1OCCCN1CCN(C)CC1	190	290	520	3.29	–	–
COc1cc2c(Oc3ccc(N/C=C4\C(=O)NC(=O)N(c5ccc(F)cc5)C4=O)cc3F)ccnc2cc1OCCCN1CCOCC1	240	120	740	3.58	–	–
COc1cc2c(Oc3ccc(N/C=C4\C(=O)NC(=O)N(c5ccccc5)C4=O)cc3F)ccnc2cc1OCCCN1CCCC1	200	290	210	3.36	–	–
COc1cc2c(Oc3ccc(N/C=C4\C(=O)NC(=O)N(c5c(C)cccc5C)C4=O)cc3F)ccnc2cc1OCCCN1CCCCC1	200	160	490	3.72	310	1200
COc1cc2c(Oc3ccc(N/C=C4\C(=O)NC(=O)N(c5c(C)cccc5C)C4=O)cc3F)ccnc2cc1OCCCN1CCN(C)CC1	260	170	450	3.26	–	–
COc1cc2c(Oc3ccc(N/C=C4\C(=O)NC(=O)N(c5ccccc5)C4=O)cc3F)ccnc2cc1OCCCN1CCCCC1	160	220	280	4.31	510	1300
COc1cc2c(Oc3ccc(N/C=C4\C(=O)NC(=O)N(c5c(C)cccc5C)C4=O)cc3F)ccnc2cc1OCCCN1CCCC1	120	160	900	2.35	230	1240
COc1cc2c(Oc3ccc(N/C=C4\C(=O)NC(=O)N(c5c(C)cccc5C)C4=O)cc3F)ccnc2cc1OCCCN1CCOCC1	140	85	5500	3.03	2200	7100
COc1cc(N2C(=O)NC(=O)/C(=C\Nc3ccc(Oc4ccnc5cc(OCCCN6CCCCC6)c(OC)cc45)c(F)c3)C2=O)c(OC)cc1Cl	2600	1200	1970	27.9	–	–
COc1cc2c(Oc3ccc(N/C=C4\C(=O)NC(=O)N(c5ccc(C)cc5)C4=O)cc3F)ccnc2cc1OCCCN1CCC(C)CC1	140	59	56	1.64	990	920
COc1cc2c(Oc3ccc(N/C=C4\C(=O)NC(=O)N(c5ccc(F)cc5F)C4=O)cc3F)ccnc2cc1OCCCN1CCC(C)CC1	5100	260	460	16	–	–
COc1cc(N2C(=O)NC(=O)/C(=C\Nc3ccc(Oc4ccnc5cc(OCCCN6CCC(C)CC6)c(OC)cc45)c(F)c3)C2=O)c(OC)cc1Cl	630	570	460	19.2	640	3400
COc1cc(N2C(=O)NC(=O)/C(=C\Nc3ccc(Oc4ccnc5cc(OCCCN6CCN(C)CC6)c(OC)cc45)c(F)c3)C2=O)c(OC)cc1Cl	7700	1800	480	24.7	–	–
COc1cc2c(Oc3ccc(N/C=C4\C(=O)NC(=O)N(c5ccccc5C(F)(F)F)C4=O)cc3F)ccnc2cc1OCCCN1CCN(C)CC1	7300	4200	3500	8.14	–	–

Compound	IC50 (HT-29) [nM]	IC50 [1] [nM]	IC50 [2] [nM]	IC50 [3] [nM]	IC50 (A549) [nM]	IC50 [4] [nM]
COc1cc2c(Oc3ccc(N/C=C4\C(=O)NC(=O)N(c5ccc(F)c(Cl)c5)C4=O)cc3F)ccnc2cc1OCCCN1CCC(C)CC1	150	87	65	4.82	–	–
COc1cc2c(Oc3ccc(N/C=C4\C(=O)NC(=O)N(c5ccc(F)cc5)C4=O)cc3F)ccnc2cc1OCCCN1CCC(C)CC1	220	110	120	3.09	350	3200
COc1cc2c(Oc3ccc(N/C=C4\C(=O)NC(=O)N(c5ccc(C)cc5)C4=O)cc3F)ccnc2cc1OCCCN1CCOCC1	180	61	210	2.16	110	8500
COc1cc2c(Oc3ccc(N/C=C4\C(=O)NC(=O)N(c5ccc(F)cc5F)C4=O)cc3F)ccnc2cc1OCCCN1CCOCC1	560	850	780	12.4	–	–
COc1cc2c(Oc3ccc(N/C=C4\C(=O)NC(=O)N(c5ccccc5C(F)(F)F)C4=O)cc3F)ccnc2cc1OCCCN1CCOCC1	3700	2300	18400	21.2	–	–
COc1cc(N2C(=O)NC(=O)/C(=C\Nc3ccc(Oc4ccnc5cc(OCCCN6CCCC6)c(OC)cc45)c(F)c3)C2=O)c(OC)cc1Cl	9400	710	350	16.8	380	2800
COc1cc2c(Oc3ccc(N/C=C4\C(=O)NC(=O)N(c5ccc(F)cc5)C4=O)cc3F)ccnc2cc1OCCCN1CCCCC1	140	160	480	3.64	–	–
COc1cc2c(Oc3ccc(N/C=C4\C(=O)NC(=O)N(c5ccc(F)cc5)C4=O)cc3F)ccnc2cc1OCCCN1CCN(C)CC1	310	120	120	3.15	510	–
COc1cc2c(Oc3ccc(N/C=C4\C(=O)NC(=O)N(c5ccc(F)cc5)C4=O)cc3F)ccnc2cc1OCCCN1CCCC1	490	620	1200	2.68	–	–
COc1cc(N2C(=O)NC(=O)/C(=C\Nc3ccc(Oc4ccnc5cc(OCCCN6CCOCC6)c(OC)cc45)c(F)c3)C2=O)c(OC)cc1Cl	1300	540	2400	32.8	–	–
COc1cc2c(Oc3ccc(N/C=C4\C(=O)NC(=O)N(c5ccc(F)cc5F)C4=O)cc3F)ccnc2cc1OCCCN1CCCC1	710	240	2800	12.4	–	–
COc1cc2c(Oc3ccc(N/C=C4\C(=O)NC(=O)N(c5ccccc5C(F)(F)F)C4=O)cc3F)ccnc2cc1OCCCN1CCCCC1	1300	930	100	18.5	–	–
COc1cc2c(Oc3ccc(N/C=C4\C(=O)NC(=O)N(c5ccccc5C(F)(F)F)C4=O)cc3F)ccnc2cc1OCCCN1CCC(C)CC1	600	380	310	18.3	–	–
COc1cc2c(Oc3ccc(N/C=C4\C(=O)NC(=O)N(c5ccc(F)cc5F)C4=O)cc3F)ccnc2cc1OCCCN1CCCCC1	420	1100	3900	9.27	–	–
COc1cc2c(Oc3ccc(N/C=C4\C(=O)NC(=O)N(c5c(C)cccc5C)C4=O)cc3F)ccnc2cc1OCCCN1CCC(C)CC1	120	150	130	2.83	–	–
